Reference: ChEMBL document CHEMBL1122845, “Inhibitors of blood platelet aggregation. Effects of some 1,2-benzisothiazol-3-ones on platelet responsiveness to adenosine diphosphate and collagen” (J Med Chem, 1985)
Blank lines part the entries; values can stand above or below the molecule they belong to.

Tests used:
[1] = test system: Cavia porcellus; experiment: Ex vivo inhibition of collagen induced guinea pig platelet aggregation following 0.08 mmol/kg administration.; type: functional
In short: (§1)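 Male rats (~200 g) or guinea pigs (~300 g), overnight fasted, n=5-10, received compound orally in 1% methylcellulose (5 mL/kg); vehicle-only controls. After 2 h, CO2 kill and vena cava blood into citrate (102 mM rat, 129 mM guinea pig). PRP set to 800000/µL (rat) or 500000/µL (guinea pig). Collagen EC50 (response of 50 mm; max 50 µg/mL) interpolated from a log plot. Dose ratio = treated/control mean EC50; t-test. Pooled PRP sometimes used.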

[2] = test system: Cavia porcellus; experiment: Ex vivo inhibition of ADP induced guinea pig platelet aggregation following 0.08 mmol/kg administration.; type: functional
In short: (§2)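 Fasted male rats (~200 g) or guinea pigs (~300 g), n=5-10, dosed orally (5 mL/kg) in 1% methylcellulose; methylcellulose alone as control. Killed with CO2 after 2 h. Vena cava blood citrated (102 mM rat, 129 mM guinea pig); PRP adjusted to 800000/µL (rat) or 500000/µL (guinea pig). EC25 for first-phase ADP aggregation (max 8 µM) interpolated from two 2-fold-spaced ADP levels. Dose ratio = treated/control mean EC25; Student's t-test. Some groups tested as pooled PRP.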

[3] = test system: Rattus norvegicus; experiment: The compound was tested ex vivo at a dose of 0.3 mmol/kg for collagen induced platelet aggregation in rat; type: functional; in short: as §1
[4] = organism: Cavia porcellus; experiment: The compound was tested ex vivo for collagen induced platelet aggregation in guinea pig; type: functional; in short: as §1
[5] = organism: Cavia porcellus; experiment: The compound was tested ex vivo for ADP induced platelet aggregation in guinea pig; type: functional; in short: as §2
[6] = test system: Cavia porcellus; experiment: The compound was tested at a dose of 0.08 mmol/kg ex vivo for collagen induced platelet aggregation in guinea pig; type: functional; in short: as §1
[7] = test system: Rattus norvegicus; experiment: The compound was tested ex vivo at a dose of 0.15 mmol/kg for ADP induced platelet aggregation in rat; type: functional; in short: as §2
[8] = test system: Cavia porcellus; experiment: The compound was tested ex vivo at a dose of 0.15 mmol/kg for ADP induced platelet aggregation in guinea pig; type: functional; in short: as §2
[9] = test system: Rattus norvegicus; experiment: The compound was tested ex vivo at a dose of 0.15 mmol/kg for collagen induced platelet aggregation in rat; type: functional; in short: as §1
[10] = test system: Cavia porcellus; experiment: The compound was tested ex vivo at a dose of 0.15 mmol/kg for collagen induced platelet aggregation in guinea pig; type: functional; in short: as §1
[11] = test system: Cavia porcellus; experiment: The compound was tested ex vivo at a dose of 0.04 mmol/kg for collagen induced platelet aggregation in guinea pig; type: functional; in short: as §1
[12] = test system: Cavia porcellus; experiment: The compound was tested ex vivo at a dose of 0.04 mmol/kg for ADP induced platelet aggregation in guinea pig; type: functional; in short: as §2
[13] = test system: Rattus norvegicus; experiment: The compound was tested at a dose of 0.15 mmol/kg ex vivo for collagen induced platelet aggregation in rat; type: functional; in short: as §1
[14] = test system: Rattus norvegicus; experiment: The compound was tested at a dose of 0.15 mmol/kg ex vivo for ADP induced platelet aggregation in rat; type: functional; in short: as §2
[15] = organism: Homo sapiens; experiment: (§3) In vitro inhibitory activity against human platelet aggregation in the presence of collagen; type: functional
In short: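 Aggregation measured photometrically in human citrated PRP (350000 platelets/µL, stirred at 1100 rpm). Compound or saline preincubated 3 min at 37 °C. Collagen at a just-maximal level chosen for each sample (typically 0.7-1.4 µg/mL). Maximum increase in light transmission measured. IC50 = concentration giving 50% inhibition.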

[16] = test system: Cavia porcellus; experiment: The compound was tested ex vivo at a dose of 0.15 mmol/kg for collagen induced platelet aggregation in guinea pig
[17] = test system: Rattus norvegicus; experiment: The compound was tested ex vivo at a dose of 0.15 mmol/kg for ADP induced platelet aggregation in rat
[18] = test system: Cavia porcellus; experiment: The compound was tested ex vivo at a dose of 0.08 mmol/kg for collagen induced platelet aggregation in guinea pig; type: functional; in short: as §1
[19] = test system: Cavia porcellus; experiment: The compound was tested ex vivo at a dose of 0.3 mmol/kg for ADP induced platelet aggregation in guinea pig; type: functional; in short: as §2
[20] = test system: Cavia porcellus; experiment: The compound was tested ex vivo at a dose of 0.3 mmol/kg for collagen induced platelet aggregation in guinea pig; type: functional; in short: as §1
[21] = test system: Cavia porcellus; experiment: The compound was tested ex vivo at a dose of 0.08 mmol/kg for ADP induced platelet aggregation in guinea pig; type: functional; in short: as §2
[22] = organism: Homo sapiens; experiment: as §3; type: functional, organism-based
[23] = test system: Rattus norvegicus; experiment: The compound was tested at a dose of 0.3 mmol/kg ex vivo for collagen induced platelet aggregation in rat; type: functional; in short: as §1
[24] = test system: Rattus norvegicus; experiment: The compound was tested ex vivo at a dose of 0.3 mmol/kg for ADP induced platelet aggregation in rat; type: functional; in short: as §2

SMILES: O=c1c2ccccc2sn1CCCN1CCCC1
Activity [1]: 6.2
Activity [2]: 2

SMILES: CCCCCn1sc2ccccc2c1=O
Activity [3]: 1.2

collagen EC50 dose ratio (treated/control) [4]: 2
SMILES: COc1cc2sn(CCCCCCN3CC4CCC(CC4)C3)c(=O)c2cc1OC
Activity [5]: 1.1

SMILES: O=c1c2ccccc2sn1-c1ccccn1
Activity [3]: 0.9

SMILES: O=c1c2ccccc2sn1CCCCN1CCOCC1
Activity [1]: 2.4
Activity [2]: 1.1

SMILES: COc1cc2sn(CCCN3CCCCC3)c(=O)c2cc1OC
Activity [6]: 2.5
Activity [2]: 1.1

collagen EC50 dose ratio (treated/control) [10]: 1.5
SMILES: COc1cc2sn(CCc3ccccn3)c(=O)c2cc1OC
Activity [7]: 1.8
Activity [8]: 1.1
Activity [9]: 2.8

SMILES: O=c1c2ccccc2sn1CCO
Activity [3]: 1.3

Dose ratio (treated/control collagen EC50) [11]: 1.1
SMILES: Cc1cc(C)c2c(=O)n(CCCCN3CC4CCC(CC4)C3)sc2c1
Activity [12]: 0.8

collagen EC50 dose ratio (treated/control) [10]: >27
SMILES: COc1cc2sn(CCCc3ccccn3)c(=O)c2cc1OC
Activity [8]: 2.4

IC50 [15]: 30 µM
SMILES: O=c1c2ccccc2sn1CCN1CCCC1
Activity [13]: 2.3
Activity [14]: 0.9
Activity [8]: 1.9
Activity [16]: 13.9

SMILES: O=c1c2cc(Cl)c(Cl)cc2sn1CCN1CCCCC1
Activity [7]: 1.2
Activity [9]: 1.5

SMILES: O=c1c2ccccc2sn1CCCCCN1CCCCC1
Activity [1]: 1.1
Activity [2]: 1.3

Dose ratio (treated/control collagen EC50) [11]: 1.6
SMILES: Cc1cc(C)c2c(=O)n(CCc3ccccn3)sc2c1
Activity [12]: 1

SMILES: CN(CCn1sc2ccccc2c1=O)c1ccccc1
Activity [7]: 1
Activity [9]: 1.1

Dose ratio (treated/control collagen EC50) [11]: >17
SMILES: CCN(CC)CCn1sc2cc(C)cc(C)c2c1=O
Activity [12]: 2.2

SMILES: COc1cc(OC)c2c(=O)n(CCN3CCCC3)sc2c1
Activity [1]: >31
Activity [2]: 4.6

collagen EC50 dose ratio (treated/control) [4]: 4.1
SMILES: COc1cc2sn(CCCCCN3CC4CCC(CC4)C3)c(=O)c2cc1OC
Activity [5]: 1.7

collagen EC50 dose ratio (treated/control) [10]: 0.8
SMILES: Cc1cc2sn(CCc3ccccn3)c(=O)c2cc1C
Activity [8]: 0.9

SMILES: O=c1c2ccccc2sn1CCCCN1CCCCC1
Activity [1]: 3.4
Activity [2]: 1.1

SMILES: COc1cc2sn(CCCCN3CCCCC3)c(=O)c2cc1OC
Activity [1]: 1.6
Activity [2]: 1.1

SMILES: Cc1cc2sn(CCN3CC4CCC(CC4)C3)c(=O)c2cc1C
Activity [13]: 1
Activity [7]: 1.3
Activity [17]: 1
Activity [10]: 0.7

collagen EC50 dose ratio (treated/control) [10]: 2.7
SMILES: COc1cc2sn(CCCCc3ccccn3)c(=O)c2cc1OC
Activity [8]: 2.4

SMILES: COc1cc2sn(CCN3CC4CCC(CC4)C3)c(=O)c2cc1OC
Activity [7]: 1.4
Activity [18]: 1.7
Activity [19]: 1
Activity [20]: 1.9
Activity [21]: 1.1
IC50 [22]: 110 µM
Activity [23]: >5.8
Activity [8]: 1.3
Activity [9]: 2.9
Activity [24]: 1.9
Activity [10]: 1.6

collagen EC50 dose ratio (treated/control) [4]: >36
SMILES: CCN(CC)CCn1sc2cc(C)cc(C)c2c1=O.O=S(=O)(O)c1ccc2ccccc2c1
Activity [5]: 2.8

SMILES: CCN(CC)CCn1sc2ccccc2c1=O
Activity [7]: 1.3
Activity [9]: 2.6

SMILES: O=c1c2ccccc2sn1CCCN1CC2CCC(CC2)C1
Activity [1]: 1.8
Activity [2]: 1.2
